Screens (PubChem BioAssay)
FGF22 binding = FGF22 (human) thermal shift binding; actives 1.5% (n = 340,000); Q9HCT0; recombinant FGF22 thermal shift, SYPRO orange fluorescence; percent of sucrose octasulfate shift, DMSO zero; AID 651658; activity (Tm shift, normalised), % at 9.99 µM;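 active = mean Tm shift, scaled 0 neutral to 100 positive control, at about 1.3% or above, every replicate too, limit read from the data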
SIRT5 block = inhibitors of human sirtuin-5 desuccinylase; actives 1.1% (n = 330,000); Purified SirT5, succinyl-peptide AMC, trypsin-coupled fluorescence; AID 652115; inhibition, % at 15 µM; in the data active = inhibition above about 15%
Target sequence (Q9NXA8 whole entry, looked up): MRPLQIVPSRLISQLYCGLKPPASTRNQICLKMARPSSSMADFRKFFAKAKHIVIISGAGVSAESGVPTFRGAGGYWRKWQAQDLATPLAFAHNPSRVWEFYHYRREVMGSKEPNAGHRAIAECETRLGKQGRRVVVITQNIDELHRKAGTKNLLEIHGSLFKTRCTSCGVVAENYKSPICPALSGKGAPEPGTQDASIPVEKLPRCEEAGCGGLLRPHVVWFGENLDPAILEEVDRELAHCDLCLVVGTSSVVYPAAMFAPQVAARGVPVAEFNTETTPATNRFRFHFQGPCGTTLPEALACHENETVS
CASP6 VEID inh = caspase-6 (human) enzyme inhibition. actives 0.53% (n = 350,000). AID 686996. purified caspase-6, Z-VEID-R110 cleavage fluorescence. inhibition, % at 12.5 µM. P55212;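 active = mean inhibition across replicates at least about 35%, with every replicate also reaching that limit, limit read from the data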;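 also: 0% = median of neutral control wells and 100% = no fluorescence left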
NSD2 inh = inhibitors of human histone methyltransferase NSD2 | inhibition, % at 12.5 µM | actives 0.54% (n = 310,000) | O96028 | NSD2 peptide methylation, AlphaScreen, 120 min; in the data active = inhibition above about 50%
UCH37 DUB inh = inhibitors of human deubiquitinating enzyme UCH37 | inhibition, % (no concentration beside the values) | purified proteasome/UCH37, Ub-AMC cleavage fluorescence | actives 0.33% (n = 330,000) | Q9Y5K5;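 active = mean inhibition over replicate wells above about 20%, limit read from the data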;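 also: 0% = compound-free wells with enzyme and 100% = wells lacking proteasome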
Target sequence (Q9Y5K5 whole entry, looked up): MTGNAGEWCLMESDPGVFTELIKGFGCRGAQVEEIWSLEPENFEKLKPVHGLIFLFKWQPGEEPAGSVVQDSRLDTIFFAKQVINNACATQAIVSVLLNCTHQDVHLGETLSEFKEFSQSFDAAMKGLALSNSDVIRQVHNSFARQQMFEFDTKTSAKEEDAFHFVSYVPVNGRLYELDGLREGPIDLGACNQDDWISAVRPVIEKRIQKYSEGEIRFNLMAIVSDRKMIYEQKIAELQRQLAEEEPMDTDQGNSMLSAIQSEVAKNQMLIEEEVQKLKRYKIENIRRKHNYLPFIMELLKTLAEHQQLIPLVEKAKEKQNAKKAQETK
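Material: human UCH37 enzyme supplied as purified proteasome complex. Measure: % inhibition of Ub-AMC cleavage fluorescence. Medium: pH 7.4 Tris-HCl (50 mM) with ovalbumin, ATP-MgCl2, DTT. Times: 30 min preincubation with enzyme, 25 min cleavage at room temperature. Detection: AMC fluorescence intensity at 355/460 nm.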
CASP1 counter = selectivity counter-screen: inhibitors of human caspase-1; 100 tested, under 10 active; purified caspase-1, Z-YVAD-R110 cleavage fluorescence; shares compounds with CASP6 VEID inh; activity change, negative = inhibition, % at 35 µM;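 active = compounds lowering fluorescence whose fitted half-maximal concentration is no more than twice their top tested dose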
AlphaScreen art = counter-screen for NSD2 inhibitors: AlphaScreen artifacts. shares compounds with NSD2 inh. AlphaScreen artifact counterscreen, preloaded methylated H4 peptide. AC35, µM (doses to about 10 µM), inactives show top-dose activity change, negative = signal loss. actives 9.4% (n = 1,500); call rule not given here
The depositor's hits bear a star; x = no result given. Shown are actives, neighbours in structure and some others; about 2.6% of the full set was active somewhere.

SMILES | FGF22 binding | SIRT5 block | CASP6 VEID inh | NSD2 inh | UCH37 DUB inh | CASP1 counter | others
Cc1ccc(S(=O)(=O)Oc2ccccc2)cc1 | 0 | -3 | -1 | x | 0 | x
COCCn1c2nc(=O)n(-c3ccccc3)c(=O)c-2nc2ccccc21 | 0 | -4 | 70* | 50* | x | 5 | AlphaScreen art=0%
CCN(CC)S(=O)(=O)c1ccc(NN=C(C)c2ccc3c(c2)OCO3)c([N+](=O)[O-])c1 | x | x | x | x | 3 | x
Cc1ccc(S(=O)(=O)N/N=C2/CCCCC2C2CCCCC2)cc1[N+](=O)[O-] (stereo not given) | x | x | x | -1 | x | x
O=C(O)C1CCN(C(=O)c2ccccc2Cl)CC1 | x | x | x | 0 | 5 | x
O=C(O)C1CCCCC1C(=O)Nc1cccc(Br)c1 (stereo not given) | 0 | x | 75* | x | 3 | -2
O=C1C2C3C=CC(C3)C2C(=O)N1CCCCCCN1C(=O)C2C3C=CC(C3)C2C1=O (stereo not given) | 0 | -1 | 2 | 0 | 0 | x
COc1ccc(NS(=O)(=O)c2ccc3c(c2)[C@H]2C=CC[C@H]2[C@@H](c2ccc(C(=O)O)cc2)N3)cc1 | x | 44* | 53* | 55* | x | 3 | AlphaScreen art=-11%
Cc1cccc(NC(=O)CNC(=O)c2cccc(-n3cccc3)c2)c1C | 0 | -2 | 83* | 2 | 5 | 0
CCOC(=O)c1sc2nc(OCCN3CCOCC3)cc(C)c2c1N | 0 | 17* | 82* | x | x | 5
O=C(O)CC(CCc1ccccc1)OC1OC(CO)C(O)C(O)C1O (stereo not given) | 0 | 3 | 71* | x | 0 | 22
COc1ccc(NC(=O)CN(C)C(=O)c2cccc(-n3cccc3)c2)cc1 | x | 4 | 51* | 9 | -3 | -3
Cc1ccc(S(=O)(=O)Nc2ccc3c(c2)C(=O)N([C@H](C)CO)C[C@H](C)[C@H](CN(C)C(=O)NC2CCCCC2)OCCCC[C@H](C)O3)cc1 | 0 | 11 | 2 | x | x | x
O=c1cc2oc3cc(O)c(O)cc3c(-c3ccccc3[N+](=O)[O-])c-2cc1O | 0 | 16* | 96* | 128* | 13 | -1
CC(CNc1ccccc1O)C(=O)O (stereo not given) | 0 | 7 | 56* | 12 | 8 | -2
C[C@@H]1CN([C@@H](C)CO)C(=O)c2ccccc2-c2ccccc2CO[C@@H]1CN(C)Cc1cccc(C(F)(F)F)c1 | 1 | 5 | -2 | x | x | x
CCOc1ccc(C=Nn2c(C)nc3ccccc3c2=O)cc1 | x | x | x | x | 3 | x
O=C(C[C@@H]1C[C@H]2c3cc(NC(=O)NC4CCCCC4)ccc3O[C@H]2[C@H](CO)O1)NCc1ccccn1 | 1 | 1 | 75* | x | x | 1
Cc1ccc(S(=O)c2ccc([N+](=O)[O-])c3nonc23)cc1 (stereo not given) | 1 | 15* | 91* | 66* | x | 21
O=C1COc2ccc(S(=O)(=O)CCC(=O)N3CCN(c4ccccc4)CC3)cc2N1 | 0 | -1 | 1 | -1 | 0 | x
CCCC12CN3CC(C)(CN(C1)C3c1ccc([N+](=O)[O-])o1)C2=O (stereo not given) | 0 | 4 | 1 | 0 | 7 | x
Cn1c(=O)c2c(-c3ccccc3)n(-c3ccc(N)cc3)cc2n(C)c1=O | 0 | 0 | 83* | x | x | -1
O=c1[nH]c(Nc2ccccc2Cl)cc2ccccc12 | 0 | 1 | 88* | x | -15 | -9
CCOc1ccc(NC(=S)NC(=O)/C=C/c2ccco2)cc1 | 0 | 0 | -1 | -2 | 3 | x
CCCCN(C(=O)c1cccc(-n2cccc2)c1)c1c(N)n(CCC)c(=O)[nH]c1=O | 0 | 1 | 41* | 0 | -1 | 8
SMILES | FGF22 binding | SIRT5 block | CASP6 VEID inh | NSD2 inh | UCH37 DUB inh | CASP1 counter | others
Oc1cc(NCCN2CCOCC2)cc2cccnc12 | 0 | -3 | 90* | x | 7 | -2
O=C(C[C@@H]1CC[C@H]2[C@@H](COC[C@@H](O)CN2S(=O)(=O)c2ccccc2)O1)Nc1ccc(-c2ccccc2)cc1 | 0 | 0 | 2 | x | x | x
Cc1[nH]n(-c2ccccc2)c(=O)c1C=Nc1nn[nH]n1 | x | x | x | x | 11 | x
CCCCNC(=S)N(C)N=Cc1c(C)[nH]c2ccccc12 | x | x | x | x | -5 | x
CC1=NN(C(=O)COc2ccccc2)C(O)(c2ccccc2)C1 (stereo not given) | x | x | x | -2 | 0 | x
COc1cc(NCCCCC(C)N)c2nccc(C)c2c1 (stereo not given) | 0 | x | 93* | 129* | x | -5 | AlphaScreen art=-11%
O=[N+]([O-])c1c(Nc2ccccn2)cc(Cl)c2nonc12 | 0 | -6 | 59* | 4 | 9 | -1
O=C(Nc1ccccc1N1CCCCC1)C1=COCCO1 | 0 | 4 | -82 | -1 | -1 | x
O=S(=O)(NCCC1=CCCCC1)c1ccc(Br)cc1 | 0 | -1 | 4 | -3 | 2 | x
Cc1oc2c(cc(NS(=O)(=O)c3ccc(C(C)C)cc3)c3ccccc32)c1C(=O)O | -1 | 3 | 39* | 20 | x | 12
NC(=O)CSc1nccn1Cc1ccc(Cl)cc1 | 0 | -2 | 7 | -6 | 2 | x
CCCN(C(=O)c1cccc(-n2cccc2)c1)c1c(N)n(Cc2ccccc2)c(=O)[nH]c1=O | 0 | 8 | 71* | 1 | 4 | 9
Cc1cc(=O)oc2cc(OCCSCCN3CCCC3)ccc12 | 0 | -4 | -8 | 2 | -23 | x
Cc1ccc(NC(=O)CN(C)C(=O)c2cccc(-n3cccc3)c2)cc1 | 0 | 2 | 82* | 24 | 3 | 11
O=C(c1cc(COc2ccc(F)cc2F)on1)N1CC[C@@H]2CCCC[C@H]2C1 | 0 | -3 | 1 | -2 | 3 | x
O=C(C[C@H]1CC[C@@H](NC(=O)Nc2cc(F)ccc2F)[C@H](CO)O1)NCc1ccc2c(c1)OCO2 | 0 | 4 | 0 | x | x | x
Cc1cc(C=O)c(C)n1-c1ccc(Cl)c(C(=O)O)c1 | 0 | 7 | 54* | 167* | 5 | 3 | AlphaScreen art=-8%
COc1cc(NC(C)CCCNC(C)C)c2ncccc2c1OC (stereo not given) | -1 | x | 38* | 111* | x | 1
Cc1cc(C)n2cc(CSc3nnc(-c4ccccc4)c(-c4ccccc4)n3)nc2n1 | 0 | -2 | 2 | 0 | 3 | x
COc1ccccc1OCC(=O)NCC1CCCN(C(=O)c2ccccc2SC)C1 (stereo not given) | 0 | -5 | -1 | 0 | 5 | x
COc1ccc2c3c(n(C)c2c1)[C@@H](CO)N(C(=O)Nc1cccc(F)c1)CC31CN(C)C1 | 0 | -2 | -2 | x | x | x
C[C@@H]1CN([C@@H](C)CO)C(=O)c2cc(C3=CCCC3)cnc2O[C@@H]1CN(C)C(=O)Nc1ccc(C(F)(F)F)cc1 | -1 | 1 | -4 | x | x | x
O=c1[nH]c(Nc2ccc(F)cc2)cc2ccccc12 | x | 2 | 100* | 97* | -113 | 6
